This is a sample that favours compounds with a hit; in the whole collection about 3.1% have one here.
PRMT1 FP inh = inhibitors of human PRMT1. Q99873. recombinant PRMT1, activity-based probe fluorescence polarization. inhibition, % at 2.79 µM. actives 1.3% (n = 370,000). AID 652257;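 active means inhibition above about 21% made by adding two undisclosed values, limit read from the data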
LEDGF integ inh = blocks HIV-1 LEDGF/p75-dependent DNA integration; TR-FRET IN-LEDGF/p75 DNA integration, Eu/Cy5; inhibition, % at 3.7 µM; actives 0.64% (n = 370,000); AID 743269;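 active means inhibition above the screen-wide mean plus 3 SD, cut at about 13% in these data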;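 further: signal is the Cy5 over europium emission ratio at 671 and 618 nm; 0% = plate median of compound wells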
UHRF1 binding = blocks human UHRF1 binding to methylated DNA | Q96T88 | UHRF1 binding to methylated oligo, TR-FRET | inhibition, % at 4.4 µM | actives 0.75% (n = 370,000) | AID 687016; in the data active means inhibition above about 21%;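 further: UHRF1 SRA domain binding a hemimethylated CpG hairpin DNA probe; 0% = median of test compound wells and 100% = reference inhibitor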
MBD2 DNA inh = MBD2-methylated oligo binding inhibition; Q9UBB5; AID 686964; actives 0.31% (n = 370,000); TR-FRET, MBD2 binding to methylated oligonucleotide; inhibition, % at 4.4 µM; in the data active means inhibition above about 13%
Target sequence (Q9UBB5 whole entry, looked up): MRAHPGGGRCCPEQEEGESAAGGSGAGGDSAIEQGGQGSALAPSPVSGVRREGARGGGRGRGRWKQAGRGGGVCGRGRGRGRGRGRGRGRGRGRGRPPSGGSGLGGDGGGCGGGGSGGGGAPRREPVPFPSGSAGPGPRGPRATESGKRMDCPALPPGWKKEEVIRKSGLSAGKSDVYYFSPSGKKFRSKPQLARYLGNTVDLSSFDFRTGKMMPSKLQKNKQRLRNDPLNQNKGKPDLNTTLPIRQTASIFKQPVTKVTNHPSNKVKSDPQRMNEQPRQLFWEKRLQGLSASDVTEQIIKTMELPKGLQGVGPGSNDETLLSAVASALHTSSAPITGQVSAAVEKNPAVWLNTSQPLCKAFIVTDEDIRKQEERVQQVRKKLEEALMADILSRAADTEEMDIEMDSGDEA
RBBP9 inhibitor = inhibitors of human serine hydrolase RBBP9. actives 0.2% (n = 220,000). recombinant RBBP9, FP-Rh probe fluorescence polarization. inhibition, % at 7.94 µM. O75884. AID 1515;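 active means inhibition above the campaign mean of all tested compounds plus 3 SD, cut at about 14% in these data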;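 further: plate controls were DMSO wells with RBBP9 for no effect and wells lacking RBBP9 protein for full effect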
Target sequence (O75884 whole entry, looked up): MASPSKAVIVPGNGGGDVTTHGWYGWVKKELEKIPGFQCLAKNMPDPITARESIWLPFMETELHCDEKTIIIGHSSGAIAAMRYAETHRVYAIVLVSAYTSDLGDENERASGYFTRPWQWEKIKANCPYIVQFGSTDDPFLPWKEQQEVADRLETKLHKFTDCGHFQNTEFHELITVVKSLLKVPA
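Test system – recombinant human RBBP9 · Input – RBBP9 2.5 µM in dispensing solution, pre-mixing · Medium – Tris buffer pH 8.0, NaCl, Pluronic · Schedule – preincubation 30 min plus labeling 45 min at 25 °C · Measured by – fluorescence polarization · Measure – % inhibition · Controls – DMSO and no-protein wells · Replicates – one well per compound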
ABHD5 PLIN5 PPI = blocks binding of human ABHD5 to perilipin-5; Q00G26+Q8WTS1; Split G. princeps luciferase complementation, luminescence, 4 h; inhibition, % at 4 µM; actives 0.78% (n = 360,000);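 active means inhibition above the mean inhibition across every tested compound plus 3 SD, cut at about 22% in these data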;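 further: 0% = DMSO only wells and the 100% control is not disclosed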
An asterisk follows results filed as active; · = not tested or not shown.

SMILES	PRMT1 FP inh	LEDGF integ inh	UHRF1 binding	MBD2 DNA inh	RBBP9 inhibitor	ABHD5 PLIN5 PPI
C=CCN=C(NC#N)SCC(=O)c1cccc(OC)c1	-2	-2	-1	2	4	-10
CCOC(=O)/C=C(\C)Sc1cc(O)c2ccccc2c1O	84*	29*	7	-4	9	-37
O=[N+]([O-])c1ccc2c(c1)ncn2CCc1ccccc1	0	-2	26*	0	·	4
CC1CN2C(c3ccc([N+](=O)[O-])cc3)=CSC2=N1 (configuration not stated)	22*	0	-3	2	·	-8
N=c1n(CCCOc2ccccc2Cl)c2ccccc2n1CC(N)=O	1	3	25*	-3	-6	13
Cc1ccc(S(=O)(=O)NCC2(c3ccccc3)CCN(C)CC2)cc1	-2	3	2	6	·	0
COc1cc(O)ccc1C=O	4	-3	27*	2	-1	-7
Nc1[nH]c(C(=O)c2ccccc2)c(-c2ccccc2)c1C(=O)NCCc1c[nH]c2ccccc12	1	-1	1	-4	·	·
COc1ccc(-n2c(SCC(=O)N/N=C/c3ccccc3OCC(=O)O)nc3ccccc3c2=O)cc1	12	3	8	7	9	-6
O=C1[C@@H](Oc2ccccc2)[C@@H](c2ccccc2)N1c1ccccc1	1	1	22*	11	·	-8
COc1ccc(OC)c(NC(=O)CSc2nnc(CNc3ccc(F)cc3)o2)c1	1	1	1	-5	-1	5
CCCC(=O)C1=C(O)C(C(=O)OC)C(C)(C)CC1=N (configuration not stated)	-3	-2	21*	-1	-6	-3
CCCCN(CCCC)C(=O)/C=C/c1cccc([N+](=O)[O-])c1	-4	1	21*	5	-2	-7
c1ccc(COc2ccc(OCCCNC3CCCC3)cc2)cc1	6	8	31*	9	-8	7
Cc1nn2c(nc1=O)SCC(c1ccccc1)=N2	24*	2	2	8	-3	-2
CC(=O)Nc1cc(NC(C)=O)cc(C(=O)OCC(=O)c2ccc3c(c2)NC(=O)CO3)c1	5	2	-2	-2	·	9
O=C(NC(=S)NCCCN1CCOCC1)c1ccc(Br)cc1	-5	6	-1	-4	-9	-1
COc1ccc(N/C(C)=C/C(=O)c2ccccc2)cc1	-5	-1	-1	-5	-1	5
O=C(N/N=C/c1ccc(O)c(O)c1)N/N=C/c1ccc(O)c(O)c1	24*	91*	7	9	·	-4
Cc1noc(C)c1S(=O)(=O)NCc1ccc(CN(C)C)cc1	-4	0	33*	3	·	4
C[C@@H]1CCN(C2CC2)S(=O)(=O)c2c(cccc2N2CC[C@H](O)C2)O1	1	3	-1	0	·	·
O=C(O)COc1ccc(/C=N/NC(=O)c2ccc(-c3csc(Nc4ccc(Cl)cc4)n3)cc2)cc1	3	-2	21*	10	2	-6
Cc1ccc(S(=O)(=O)N2CCN(C(=O)CCC(=O)NCCc3ccc(S(N)(=O)=O)cc3)CC2)c(C)c1	1	-1	44*	8	-5	-10
Cc1cc(C)cc(NC(=O)Cn2c(-c3ccccc3Cl)nc3ccccc32)c1	1	-1	22*	4	-4	1
COc1ccc(-n2c(N)c(C(=O)NCc3ccco3)c3nc4ccccc4nc32)cc1OC	3	4	47*	-1	-6	20
SMILES	PRMT1 FP inh	LEDGF integ inh	UHRF1 binding	MBD2 DNA inh	RBBP9 inhibitor	ABHD5 PLIN5 PPI
COc1cc(/C=C2/C(=O)N(c3ccccc3)N=C2C)ccc1OS(=O)(=O)c1ccccc1	·	·	·	·	1	·
COC(=O)c1cn(-c2ccc(-c3noc4c3C(=O)N(CC(=O)N3CCOCC3)CC4)cc2)nn1	2	3	8	11	·	·
CCOC(=O)NC1(Nc2ccc(C)cc2)Oc2ccccc2O1	37*	3	4	-6	-3	-3
Cc1ccc(CCNS(=O)(=O)c2c(C)nc3sccn3c2=O)cc1	-4	9	23*	5	·	5
COc1ccccc1C(=O)Nc1c(C(=O)N(CCN(C)C)Cc2ccco2)oc2ccccc12	2	-4	0	-6	·	22*
O=C(Nc1nc2ncccn2c1-c1ccccc1)c1ccccc1	1	7	2	-3	·	·
Cc1ccc(NCC(O)C(O)C(O)CO)cc1C (configuration not stated)	-2	-3	7	-2	-6	-3
CC(C)N1CCC(N2CCN(Cc3cccc4nonc34)CC2CCO)CC1 (configuration not stated)	4	-13	79*	-2	0	-2
CCCC[C@@H]1Cc2[nH][nH]c(=O)c2[C@@H](c2ccc(Cl)cc2)O1	-1	-2	-6	-1	·	23*
CCCC(=O)N1CCC[C@]2(CC[C@@H](CCC(C)=O)O2)C1	-2	-3	1	0	·	·
C#CCN1C(=O)[C@]2(NCCc3c2[nH]c2ccc(OC)cc32)c2ccccc21	12	4	1	-1	·	·
CC(=O)Nc1cc(OC(C)=O)c2nonc2c1OC(C)=O	59*	39*	15	19*	2	18
CCn1c(SCC(=O)Nc2cc(OC)ccc2OC)nc2c(c1=O)SCC2	2	0	-4	0	·	1
CCCCOCC1CN(CCCC)S(=O)(=O)c2c(NCc3cc(OC)c(OC)c(OC)c3)cccc2O1 (configuration not stated)	1	2	0	5	·	·
NC1=CC(=O)C(=O)c2ccccc21	3	9	-15	-20	·	-25
COc1ccc(OC)c(S(=O)(=O)N(C(C)=O)c2ccc3oc(=O)sc3c2)c1	53*	-4	-1	0	-18	0
COc1ccc(NC(=S)Nc2cccc(Cl)c2)cc1OC	24*	-5	3	-7	3	-13
Nc1nc2ncc(C(=O)c3cc(Cl)cc(Cl)c3O)cc2s1	11	-1	-3	-2	-10	12
COc1cccc(CNC(=O)[C@H]2CCCN2C(=O)[C@H]2CCCN2C(=O)N2CCCCC2)c1	2	-2	-1	-2	·	·
O=C(CSC1=NC2(CCCCC2)N=C1c1ccccc1)Nc1ccc2c(c1)OCCO2	22*	-1	0	-4	-5	-23
CC(C)Cc1cc(C(=O)Nc2ccc(F)cc2F)no1	-2	3	24*	0	-2	5
COc1ccc(-n2cnnc2SCC(=O)Nc2cccnc2Cl)cc1	0	3	21*	-1	-3	-4
